Source: ChEMBL document CHEMBL2321840, “Synthesis and structure-activity relationships of indazole arylsulfonamides as allosteric CC-chemokine receptor 4 (CCR4) antagonists” (J Med Chem, 2013)
In brackets after ≈: the same amount, converted by molar mass.

Experiments:
[1] = Equilibrium solubility of the compound in fasted-state simulated intestinal fluid at pH 6.5 after 24 hrs by HPLC analysis; type: physicochemical
Summary of the method: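 Solid compound was equilibrated 24 h in the stated medium: water, SGF pH 1.6, FeSSIF pH 6.5, FaSSIF pH 6.5 or saline. Dissolved compound was quantified by HPLC.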

in vivo [2] = conditions: beagle, dog, iv, 0.5 mg/kg
[3] = molecular target: T1, Solute carrier organic anion transporter family member 1B1 (Homo sapiens, UniProt Q9Y6L6); test: Antagonist activity at OATP1B1 (unknown origin) by [35S]GTPgammaS binding assay; type: functional
T1 sequence (Q9Y6L6 whole entry): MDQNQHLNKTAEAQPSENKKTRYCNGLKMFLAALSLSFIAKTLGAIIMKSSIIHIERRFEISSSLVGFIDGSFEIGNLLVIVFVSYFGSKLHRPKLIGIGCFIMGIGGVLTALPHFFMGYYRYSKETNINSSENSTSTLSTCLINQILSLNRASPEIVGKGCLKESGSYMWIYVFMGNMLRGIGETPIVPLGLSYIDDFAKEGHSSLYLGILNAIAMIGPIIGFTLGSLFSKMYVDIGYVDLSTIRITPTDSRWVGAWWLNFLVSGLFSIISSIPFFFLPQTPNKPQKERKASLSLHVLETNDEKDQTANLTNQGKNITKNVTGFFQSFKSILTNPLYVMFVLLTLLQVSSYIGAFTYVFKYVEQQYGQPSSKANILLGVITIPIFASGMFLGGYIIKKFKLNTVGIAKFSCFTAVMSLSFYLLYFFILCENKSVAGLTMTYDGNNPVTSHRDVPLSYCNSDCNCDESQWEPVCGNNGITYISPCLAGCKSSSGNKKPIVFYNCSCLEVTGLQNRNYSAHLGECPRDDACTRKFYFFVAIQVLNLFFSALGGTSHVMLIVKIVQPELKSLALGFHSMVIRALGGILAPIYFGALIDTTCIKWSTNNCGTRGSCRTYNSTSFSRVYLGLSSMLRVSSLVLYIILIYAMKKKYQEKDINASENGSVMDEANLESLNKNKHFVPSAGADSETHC

[4] = Kinetic solubility of the compound in PBS using MeOH at pH 7.4 by NMR analysis; type: physicochemical; conditions: read-out: Kinetic_solubility
[5] = Volume of distribution at steady state in Beagle dog at 0.5 mg/kg, iv; type: ADME, organism-based, Canis lupus familiaris; design: dose 0.5 mg/kg, route intravenous; conditions: beagle, in vivo, read-out: Vdss
[6] = molecular target: C-C chemokine receptor type 2 (Homo sapiens, UniProt P41597); test: Antagonist activity at CCR2 receptor (unknown origin) by [35S]GTPgammaS binding assay; type: functional
[7] = Equilibrium solubility of the compound in Britton-Robinson buffer at pH 8 after 24 hrs by HPLC analysis; type: physicochemical
Summary of the method: (§1)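 Solid compound was equilibrated 24 h in Britton–Robinson buffer at the stated pH. Dissolved compound was quantified by HPLC.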

[8] = molecular target: T2, C-C chemokine receptor type 10 (Homo sapiens, UniProt P46092); test: Antagonist activity at CCR10 receptor (unknown origin) by [35S]GTPgammaS binding assay; type: functional
T2 sequence (P46092 whole entry): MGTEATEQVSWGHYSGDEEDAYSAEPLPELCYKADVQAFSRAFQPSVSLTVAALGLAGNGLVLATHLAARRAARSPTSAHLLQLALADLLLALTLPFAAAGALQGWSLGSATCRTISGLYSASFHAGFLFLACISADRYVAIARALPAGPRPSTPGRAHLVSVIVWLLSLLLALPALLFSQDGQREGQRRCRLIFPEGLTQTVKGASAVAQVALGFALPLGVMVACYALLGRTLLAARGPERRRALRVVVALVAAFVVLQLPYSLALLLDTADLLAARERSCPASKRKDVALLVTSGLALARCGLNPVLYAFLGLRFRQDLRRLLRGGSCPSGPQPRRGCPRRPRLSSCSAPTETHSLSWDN

[9] = molecular target: T3, C-X-C chemokine receptor type 1 (Homo sapiens, UniProt P25024); test: Antagonist activity at CXCR1 receptor (unknown origin) by [35S]GTPgammaS binding assay; type: functional
T3 sequence (P25024 whole entry): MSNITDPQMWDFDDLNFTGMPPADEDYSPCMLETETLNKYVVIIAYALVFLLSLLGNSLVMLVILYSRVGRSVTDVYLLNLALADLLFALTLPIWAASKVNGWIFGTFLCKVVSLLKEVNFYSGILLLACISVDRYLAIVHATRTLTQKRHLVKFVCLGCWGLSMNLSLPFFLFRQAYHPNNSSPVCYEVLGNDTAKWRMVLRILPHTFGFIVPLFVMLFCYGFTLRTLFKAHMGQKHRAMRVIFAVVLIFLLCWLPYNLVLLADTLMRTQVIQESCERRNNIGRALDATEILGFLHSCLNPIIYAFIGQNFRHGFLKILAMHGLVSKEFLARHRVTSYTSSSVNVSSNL

[10] = molecular target: T4, C-X-C chemokine receptor type 2 (Homo sapiens, UniProt P25025); test: Antagonist activity at CXCR2 receptor (unknown origin) by [35S]GTPgammaS binding assay; type: functional
T4 sequence (P25025 whole entry): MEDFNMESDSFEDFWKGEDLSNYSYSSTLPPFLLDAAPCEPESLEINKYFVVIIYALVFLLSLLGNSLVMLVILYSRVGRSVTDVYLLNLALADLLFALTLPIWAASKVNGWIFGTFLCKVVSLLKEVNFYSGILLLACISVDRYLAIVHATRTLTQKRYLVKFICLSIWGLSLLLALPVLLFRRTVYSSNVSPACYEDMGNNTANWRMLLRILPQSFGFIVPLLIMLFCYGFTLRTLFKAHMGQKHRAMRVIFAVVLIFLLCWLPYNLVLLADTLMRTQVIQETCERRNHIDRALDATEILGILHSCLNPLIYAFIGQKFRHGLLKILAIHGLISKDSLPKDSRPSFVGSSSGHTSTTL

[11] = molecular target: Acetylcholine receptor subunit alpha (Homo sapiens) (UniProt P02708); test: Antagonist activity at nAChR alpha1 (unknown origin) by [35S]GTPgammaS binding assay; type: functional
Rattus norvegicus = test: Toxicity in rat assessed as effect on body temperature at 30 to 300 mg/kg, po; type: organism-based; design: dose 30-300 mg/kg, route oral; conditions: in vivo
Summary of the method: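 Conscious rats were given oral doses of 30, 100 and 300 mg/kg. Body temperature, cardiovascular and electrocardiographic parameters were monitored.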

[12] = Oral bioavailability in CD rat at 1 mg/kg administered as suspension; type: ADME, organism-based; conditions: in vivo
Summary of the method: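 Rats received an oral suspension of wet bead-milled material (particle size <1 μm), dosed at 1, 10 and 30 mg/kg.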

in vivo [13] = conditions: CD, rat, iv, 1 mg/kg
HepG2 = test: Cytotoxicity in human HepG2 cells assessed as effect on cell membrane; type: cell-based
[14] = Oral bioavailability in Beagle dog at 1 mg/kg; type: ADME, organism-based, Canis lupus familiaris; conditions: in vivo
[15] = Equilibrium solubility of the compound in Britton-Robinson buffer at pH 7 after 24 hrs by HPLC analysis; type: physicochemical; summary of the method: as §1
Oryctolagus cuniculus = species: Oryctolagus cuniculus; test: Cardiotoxicity in rabbit assessed as effect on cardiac repolarization; type: toxicity, Heart

C-C chemokine receptor type 2, sequence (P41597 whole entry): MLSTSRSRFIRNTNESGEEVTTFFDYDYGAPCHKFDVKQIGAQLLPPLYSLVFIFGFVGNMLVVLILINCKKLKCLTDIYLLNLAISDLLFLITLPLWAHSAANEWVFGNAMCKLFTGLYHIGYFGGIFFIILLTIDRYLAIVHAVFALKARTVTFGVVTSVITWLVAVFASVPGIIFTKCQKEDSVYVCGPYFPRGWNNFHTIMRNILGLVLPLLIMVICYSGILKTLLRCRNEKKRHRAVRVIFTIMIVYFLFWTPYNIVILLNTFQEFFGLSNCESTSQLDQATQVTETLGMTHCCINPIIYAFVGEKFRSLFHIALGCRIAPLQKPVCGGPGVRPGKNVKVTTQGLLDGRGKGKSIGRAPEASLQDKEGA
Acetylcholine receptor subunit alpha (Homo sapiens), sequence (P02708 whole entry): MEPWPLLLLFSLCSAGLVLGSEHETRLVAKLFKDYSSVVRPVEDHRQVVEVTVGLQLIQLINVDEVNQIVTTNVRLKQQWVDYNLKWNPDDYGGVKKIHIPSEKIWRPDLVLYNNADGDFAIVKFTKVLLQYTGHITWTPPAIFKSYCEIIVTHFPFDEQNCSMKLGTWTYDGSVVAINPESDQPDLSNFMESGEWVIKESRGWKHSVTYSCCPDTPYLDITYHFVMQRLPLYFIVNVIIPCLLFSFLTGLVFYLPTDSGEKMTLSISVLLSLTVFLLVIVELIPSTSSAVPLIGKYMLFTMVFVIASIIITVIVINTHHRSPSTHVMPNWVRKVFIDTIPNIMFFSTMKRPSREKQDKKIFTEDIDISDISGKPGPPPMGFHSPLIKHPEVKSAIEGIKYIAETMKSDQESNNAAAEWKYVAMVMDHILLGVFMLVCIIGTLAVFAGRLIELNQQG

Work on `COc1cccc2c1c(NS(=O)(=O)c1ccc(Cl)s1)nn2Cc1cccc(CNC(=O)C(C)(C)O)c1` yielded a solubility thermodynamic at 24 h [1] of 10 µg/mL (≈ 18.2 µM), a clearance (in vivo [2]) of 9 mL/min/kg and an IC50 [3] of 0.398 µM. The solubility kinetic [4] was over 270 µg/mL, the Vd [5] was 2.2 L/kg and the IC50 [6] was over 10 µM. The solubility thermodynamic at 24 h [7] was 56 µg/mL (≈ 102 µM), the IC50 [8] was over 10 µM and the IC50 [9] was over 10 µM. For the same molecule, the IC50 [10] was over 10 µM, the pXC50 [11] was 5.1 and the Activity (Rattus norvegicus) was “Non-toxic”. For the same molecule, the bioavailability [12] was 53%, the half-life (in vivo [13]) was 2.5 h and the Activity (HepG2) was “Non-toxic”. For the same molecule, the bioavailability [14] was 97%, the solubility thermodynamic at 24 h [15] was 10 µg/mL (≈ 18.2 µM) and the Activity (Oryctolagus cuniculus) was “Non-toxic”.
